Laboratory results: ChEMBL document CHEMBL1914423, “New imidazo[2,1-b]thiazole derivatives: synthesis, in vitro anticancer evaluation, and in silico studies” (Eur J Med Chem, 2011)

Key:
SW-620 = assay: Anticancer activity against human SW620 cells assessed as cell growth at 10^-5 M after 48 hrs by SRB assay; format: functional; settings: SW-620, 48 h, read-out: Activity
In short: (§1)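 NCI-60 single-dose screen: cells in RPMI 1640 with 5% FBS and 2 mM L-glutamine, plated at 5000–40,000 cells/well by doubling time, and preincubated 24 h at 37 °C. Compound given at one concentration from DMSO stock. Cells TCA-fixed and SRB-stained, absorbance at 515 nm. Percent growth relative to time-zero and untreated controls; inhibition % = 100 − growth %.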

SF-268 = assay: Anticancer activity against human SF268 cells assessed as cell growth at 10^-5 M after 48 hrs by SRB assay; format: functional; settings: SF-268, 48 h, read-out: Activity
NCI-H322M = assay: Anticancer activity against human NCI-H322M cells assessed as cell growth at 10^-5 M after 48 hrs by SRB assay; format: functional; settings: read-out: Activity
LOX IMVI = assay: Anticancer activity against human LOXIMVI cells assessed as cell growth at 10^-5 M after 48 hrs by SRB assay; format: functional; settings: read-out: Activity
In short: (§2)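 NCI-60 single-dose screen at one concentration. Cells grown in RPMI 1640 with 5% FBS and 2 mM L-glutamine, plated at 5000–40,000 cells/well, and pre-incubated 24 h at 37 °C in 5% CO2 before DMSO-dissolved drug was added. Cells fixed with TCA, SRB-stained, absorbance read at 515 nm. Percent growth calculated against time-zero and untreated control plates.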

OVCAR-5 = assay: Anticancer activity against human OVCAR5 cells assessed as cell growth at 10^-5 M after 48 hrs by SRB assay; format: functional; settings: OVCAR-5, 48 h, read-out: Activity
CAKI-1 = assay: Anticancer activity against human Caki1 cells assessed as cell growth at 10^-5 M after 48 hrs by SRB assay; format: functional; settings: CAKI-1, 48 h, read-out: Activity; in short: as §2
UO-31 = assay: Anticancer activity against human UO31 cells assessed as cell growth at 10^-5 M after 48 hrs by SRB assay; format: functional; settings: UO-31, 48 h, read-out: Activity; in short: as §1
HT-29 = assay: Anticancer activity against human HT-29 cells assessed as cell growth at 10^-5 M after 48 hrs by SRB assay; format: functional; settings: HT-29, 48 h, read-out: Activity; in short: as §2
SF-295 = assay: Anticancer activity against human SF295 cells assessed as cell growth at 10^-5 M after 48 hrs by SRB assay; format: functional; settings: SF-295, 48 h, read-out: Activity
HL-60(TB) = assay: Anticancer activity against human HL-60(TB) cells assessed as cell growth at 10^-5 M after 48 hrs by SRB assay; format: functional; settings: HL-60, 48 h, read-out: Activity
In short: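 NCI-60 single-dose screen. Cells in RPMI 1640 with 5% FBS and 2 mM L-glutamine were plated at 5000–40,000 cells/well and preincubated 24 h at 37 °C before one compound concentration. Time-zero plates were TCA-fixed at drug addition. For suspension cells, settled cells were fixed with cold TCA, then SRB-stained and read at 515 nm. Percent growth was calculated from time-zero, control and treated absorbances.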

MDA-MB-468 = assay: Anticancer activity against human MDA-MB-468 cells assessed as cell growth at 10^-5 M after 48 hrs by SRB assay; format: functional; settings: MDA-MB-468, 48 h, read-out: Activity
SNB-19 = assay: Anticancer activity against human SNB19 cells assessed as cell growth at 10^-5 M after 48 hrs by SRB assay; format: functional; settings: SNB-19, 48 h, read-out: Activity
SR = assay: Anticancer activity against human SR cells assessed as cell growth at 10^-5 M after 48 hrs by SRB assay; format: functional; settings: read-out: Activity; in short: as §1
MDA-MB-231 = assay: Anticancer activity against human MDA-MB-231 cells assessed as cell growth at 10^-5 M after 48 hrs by SRB assay; format: functional; settings: MDA-MB-231, 48 h, read-out: Activity; in short: as §2
OVCAR-4 = assay: Anticancer activity against human OVCAR4 cells assessed as cell growth at 10^-5 M after 48 hrs by SRB assay; format: functional; settings: OVCAR-4, 48 h, read-out: Activity
SK-MEL-5 = assay: Anticancer activity against human SK-MEL-5 cells assessed as cell growth at 10^-5 M after 48 hrs by SRB assay; format: functional; settings: SK-MEL-5, 48 h, read-out: Activity
HCT-116 = assay: Anticancer activity against human HCT116 cells assessed as cell growth at 10^-5 M after 48 hrs by SRB assay; format: functional; settings: HCT-116, 48 h, read-out: Activity; in short: as §2
EKVX = assay: Anticancer activity against human EKVX cells assessed as cell growth at 10^-5 M after 48 hrs by SRB assay; format: functional; settings: read-out: Activity; in short: as §2
UACC-62 = assay: Anticancer activity against human UACC62 cells assessed as cell growth at 10^-5 M after 48 hrs by SRB assay; format: functional; settings: UACC-62, 48 h, read-out: Activity; in short: as §1
SK-MEL-2 = assay: Anticancer activity against human SK-MEL-2 cells assessed as cell growth at 10^-5 M after 48 hrs by SRB assay; format: functional; settings: SK-MEL-2, 48 h, read-out: Activity
[1] = Antiproliferative activity against human A375P cells after 48 hrs by MTT assay; format: functional, cell-based
In short: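 A375P cells in DMEM with 10% FBS at 37 °C, 5% CO2. Seeded at 5×10³ cells/well, held 24 h, then treated with 12-point 3-fold serial dilutions for 48 h. Viability by MTT reduction. IC50 values are means of triplicate experiments.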

BT-549 = assay: Anticancer activity against human BT549 cells assessed as cell growth at 10^-5 M after 48 hrs by SRB assay; format: functional; settings: BT-549, 48 h, read-out: Activity; in short: as §2
PC-3 = assay: Anticancer activity against human PC3 cells assessed as cell growth at 10^-5 M after 48 hrs by SRB assay; format: functional; settings: PC-3, 48 h, read-out: Activity
M14 = assay: Anticancer activity against human M14 cells assessed as cell growth at 10^-5 M after 48 hrs by SRB assay; format: functional; settings: M14, 48 h, read-out: Activity; in short: as §2
ACHN = assay: Anticancer activity against human ACHN cells assessed as cell growth at 10^-5 M after 48 hrs by SRB assay; format: functional; settings: read-out: Activity; in short: as §2
HOP-92 = assay: Anticancer activity against human HOP92 cells assessed as cell growth at 10^-5 M after 48 hrs by SRB assay; format: functional; settings: HOP-92, 48 h, read-out: Activity; in short: as §2
T47D = assay: Anticancer activity against human T47D cells assessed as cell growth at 10^-5 M after 48 hrs by SRB assay; format: functional; settings: read-out: Activity; in short: as §1
NCI-H226 = assay: Anticancer activity against human NCI-H226 cells assessed as cell growth at 10^-5 M after 48 hrs by SRB assay; format: functional; settings: NCI-H226, 48 h, read-out: Activity
MOLT-4 = assay: Anticancer activity against human MOLT4 cells assessed as cell growth at 10^-5 M after 48 hrs by SRB assay; format: functional; settings: MOLT-4, 48 h, read-out: Activity
MCF7 = assay: Anticancer activity against human MCF7 cells assessed as cell growth at 10^-5 M after 48 hrs by SRB assay; format: functional; settings: MCF7, 48 h, read-out: Activity; in short: as §2

Compound `O=C(NCCNc1nccc(-c2c(-c3cccc(O)c3)nc3sccn23)n1)Nc1cccc(C(F)(F)F)c1` has a growth at 10 µM (SW-620) of 30.3%, a growth at 10 µM (SF-268) of 26.2% and a growth at 10 µM (NCI-H322M) of 76.8%. The growth at 10 µM (LOX IMVI) was 64.5%, the growth at 10 µM (OVCAR-5) was 117% and the growth at 10 µM (CAKI-1) was 90.3%. The growth at 10 µM (UO-31) was 75.2%, the growth at 10 µM (HT-29) was 38.9% and the growth at 10 µM (SF-295) was 75.5%. The growth at 10 µM (HL-60(TB)) was 36.4%, the growth at 10 µM (MDA-MB-468) was -40.6% and the growth at 10 µM (SNB-19) was 89.5%. It also gave a growth at 10 µM (SR) of 59.2%, a growth at 10 µM (MDA-MB-231) of 37.7% and a growth at 10 µM (OVCAR-4) of 110%. It also gave a growth at 10 µM (SK-MEL-5) of 53.5%, a growth at 10 µM (HCT-116) of 56.8% and a growth at 10 µM (EKVX) of 91.2%. The growth at 10 µM (UACC-62) was 29.4%, the growth at 10 µM (SK-MEL-2) was 54.4% and the IC50 [1] was 4.2 µM. It also gave a growth at 10 µM (BT-549) of 41.1%, a growth at 10 µM (PC-3) of 26.7% and a growth at 10 µM (M14) of -21.7%. The growth at 10 µM (ACHN) was 85.1%, the growth at 10 µM (HOP-92) was 54.5% and the growth at 10 µM (T47D) was 63.8%. It also gave a growth at 10 µM (NCI-H226) of 97%, a growth at 10 µM (MOLT-4) of 59.8% and a growth at 10 µM (MCF7) of 55.6%.
For `O=C(NCCNc1nccc(-c2c(-c3cccc(O)c3)nc3sccn23)n1)Nc1cc(C(F)(F)F)cc(C(F)(F)F)c1`, the growth at 10 µM (SW-620) was 73.5%, the growth at 10 µM (SF-268) was 69.4% and the growth at 10 µM (NCI-H322M) was 87%. It also gave a growth at 10 µM (LOX IMVI) of 60.6%, a growth at 10 µM (OVCAR-5) of 96.5% and a growth at 10 µM (CAKI-1) of 72.3%. It also gave a growth at 10 µM (UO-31) of 73.1%, a growth at 10 µM (HT-29) of 63.1% and a growth at 10 µM (SF-295) of 66.8%. For the same compound, the growth at 10 µM (HL-60(TB)) was 97.3%, the growth at 10 µM (MDA-MB-468) was 57.8% and the growth at 10 µM (SNB-19) was 90.8%. It also gave a growth at 10 µM (SR) of 65.3%, a growth at 10 µM (MDA-MB-231) of 41.4% and a growth at 10 µM (OVCAR-4) of 121%. The growth at 10 µM (SK-MEL-5) was 59.7%, the growth at 10 µM (HCT-116) was 66.3% and the growth at 10 µM (EKVX) was 52.2%. For the same compound, the growth at 10 µM (UACC-62) was 54.4%, the growth at 10 µM (SK-MEL-2) was 110% and the IC50 [1] was greater than 10 µM. For the same compound, the growth at 10 µM (BT-549) was 87.6%, the growth at 10 µM (PC-3) was 51.2% and the growth at 10 µM (M14) was 21.4%. For the same compound, the growth at 10 µM (ACHN) was 65.9%, the growth at 10 µM (HOP-92) was 74.4% and the growth at 10 µM (T47D) was 72%. For the same compound, the growth at 10 µM (NCI-H226) was 101%, the growth at 10 µM (MOLT-4) was 60.2% and the growth at 10 µM (MCF7) was 67.5%.
In the case of `COc1cccc(-c2nc3sccn3c2-c2ccnc(NCCNC(=O)c3ccccc3)n2)c1`, the growth at 10 µM (SW-620) is reported as 114%, the growth at 10 µM (SF-268) is reported as 92.7% and the growth at 10 µM (NCI-H322M) is reported as 110%. For the same compound, the growth at 10 µM (LOX IMVI) was 54.8%, the growth at 10 µM (OVCAR-5) was 99.1% and the growth at 10 µM (CAKI-1) was 84.3%. The growth at 10 µM (UO-31) was 53.8%, the growth at 10 µM (HT-29) was 53.5% and the growth at 10 µM (SF-295) was 85.4%. The growth at 10 µM (HL-60(TB)) was 94.2%, the growth at 10 µM (MDA-MB-468) was 79.4% and the growth at 10 µM (SNB-19) was 110%. For the same compound, the growth at 10 µM (SR) was 79.8%, the growth at 10 µM (MDA-MB-231) was 83.5% and the growth at 10 µM (OVCAR-4) was 109%. The growth at 10 µM (SK-MEL-5) was 55.3%, the growth at 10 µM (HCT-116) was 81.8% and the growth at 10 µM (EKVX) was 106%. The growth at 10 µM (UACC-62) was 24.6%, the growth at 10 µM (SK-MEL-2) was 73.3% and the IC50 [1] was greater than 10 µM. For the same compound, the growth at 10 µM (BT-549) was 85.1%, the growth at 10 µM (PC-3) was 79.7% and the growth at 10 µM (M14) was 40.1%. For the same compound, the growth at 10 µM (ACHN) was 65.8%, the growth at 10 µM (HOP-92) was 77.8% and the growth at 10 µM (T47D) was 61.9%. For the same compound, the growth at 10 µM (NCI-H226) was 79.3%, the growth at 10 µM (MOLT-4) was 53.4% and the growth at 10 µM (MCF7) was 81.7%.
